{"data": "Measurements pooled from the literature", "effect on": "cell growth or viability", "note": "Lines come from different studies, so protocols differ."}
{"SMILES": "C[C@@H]1CC2=C(CN1Cc1cccc(C#N)c1)C(=O)N(Cc1ccc(Br)cc1)C1=NCCN12", "cell line": "MOLM-13", "method": "MTS", "endpoint": "IC50", "value": "0.00793 µM"}
{"SMILES": "Cc1c(C(=O)O)ccc2c3n(nc12)[C@@H]1[C@H](C3)N(CC2CC2)[C@@]2(C(=O)Nc3cc(Cl)ccc32)[C@H]1c1cccc(Cl)c1F", "cell line": "Rh18", "endpoint": "GI50", "value": "0.00023 µM"}
{"SMILES": "COc1cc2nc(N3CCN(C(=O)c4ccco4)CC3)nc(N)c2cc1OC", "cell line": "C6661", "method": "MTT", "time": "48 h", "endpoint": "IC50", "value": "27.4 µM"}
{"SMILES": "C=CC(=O)N1CCN(c2nc(=O)n(-c3c(C)ccnc3C(C)C)c3nc(-c4c(O)cccc4F)c(F)cc23)[C@@H](C)C1", "cell line": "SW1573", "method": "ATP luminescence", "endpoint": "IC50", "value": "> 10 µM"}
{"SMILES": "CNC(=O)c1cc(Oc2ccc(NC(=O)Nc3ccc(Cl)c(C(F)(F)F)c3)cc2)ccn1", "cell line": "NCI-H23", "method": "MTT", "time": "72 h", "endpoint": "IC50", "value": "4.25 µM"}
{"SMILES": "C=CC(=O)c1cccnc1Nc1cc(C(F)(F)F)ccc1OC", "cell line": "NCI-H23", "method": "SRB", "time": "48 h", "endpoint": "GI50", "value": "6.67 µM"}
{"SMILES": "Cc1noc2c1-c1ccccc1C(c1ccc(Cl)cc1)=N[C@H]2CC(N)=O", "cell line": "MOLM-13", "method": "ATP luminescence", "time": "72 h", "endpoint": "IC50", "value": "0.474 µM"}
{"SMILES": "Cc1cc(/C=C/C#N)cc(C)c1Nc1ccnc(Nc2ccc(C#N)cc2)n1", "cell line": "C6661", "method": "MTT", "time": "48 h", "endpoint": "IC50", "value": "4.67 µM"}
{"SMILES": "O=C(O)c1cccnc1Nc1cccc(C(F)(F)F)c1", "cell line": "NCI-H23", "method": "SRB", "time": "48 h", "endpoint": "GI50", "value": "> 30 µM"}
{"SMILES": "O=C(NO)c1ccc(CNc2nc3cccc(-c4ccc5c(c4)OCO5)n3n2)cc1", "cell line": "NCI-H23", "method": "SRB", "endpoint": "GI50", "value": "0.66 µM"}
{"SMILES": "C=CC(=O)c1cccnc1Nc1cc(C(F)(F)F)ccc1OCc1ccccc1", "cell line": "NCI-H23", "method": "SRB", "time": "48 h", "endpoint": "GI50", "value": "16.5 µM"}
{"SMILES": "C=CC(=O)NC1CCN(c2ncc3ncnc(Nc4ccc(Oc5ccc6c(c5)ncn6C)c(C)c4)c3n2)CC1", "cell line": "SNU-601", "endpoint": "EC50", "value": "0.00422 µM"}
